Measurements of several laboratories.
Protocols differ between the studies behind these lines.
Target: Ephrin type-A receptor 4 (EPHA4, Homo sapiens, UniProt P54764)

With `Cc1cnc(Nc2ccc(C(=O)N3CCC(N4CCCC4)CC3)cc2)nc1-c1cc2ccccc2s1` the remaining binding was 57% (binding; competition with immobilised ligand; 1 µM).
With `CNC(=O)c1ccc(Nc2ncc(C(F)(F)F)c(NCc3nccnc3N(C)S(C)(=O)=O)n2)cc1` the remaining binding was 99% (cell-free assay; competition with immobilised ligand; 0.1 µM).
For `CNC(=O)[C@@H]1CC[C@@H](n2c(-c3ccc4cnccc4c3)nc3ccc(C(=O)NCc4cccc(C(N)=O)c4)cc32)C1`, the remaining binding was 98% (binding; competition with immobilised ligand; 1 µM).
The remaining binding of `CN(c1nccc(-c2cnn3ncccc23)n1)C1CC1` is reported as 100% (binding; 1 µM).
`FC(F)(F)Oc1cccc(-c2cnc3ccc(-c4ccncc4)nn23)c1` gave a remaining binding of 92% (cell-free assay; competition with immobilised ligand; 5 µM).
The remaining binding of `O=C(N1CCS(=O)(=O)CC1)N1C[C@H](c2ccc(OC(F)(F)F)cc2)C[C@H](c2nc(C3CC3)no2)C1` is reported as 100% (cell-free assay; competition with immobilised ligand; 1 µM).
For `C[C@H]1CCN(c2nccc(-c3cnn4ncccc34)n2)C1`, the remaining binding was 86% (binding; 1 µM).
With `Nc1ncc2c(n1)-c1c([nH]c3ccc(C#CC4CC4)cc13)CCCC2` the remaining binding was 100% (binding; competition with immobilised ligand; 1 µM).
`C[C@@H](c1ccc(-n2cnc3c(N)ncnc32)cc1)N1CCc2nn(C)c(Cc3ccccc3)c2C1=O` has a remaining binding of 97% (binding; competition with immobilised ligand; 0.1 µM).
For `O=C(NCC1CCOCC1)c1n[nH]cc1NC(=O)c1c(F)cccc1F`, the remaining binding was 100% (binding; competition with immobilised ligand; 1 µM).
For `N[C@H]1CCN(c2nccc(-c3cnn4ncccc34)n2)C1`, the remaining binding was 100% (binding; 1 µM).
With `O=C(NCc1ncc(C(F)(F)F)cc1Cl)c1ccc2c(c1)C1(CCS(=O)(=O)CC1)[C@H](C1CC1)N2S(=O)(=O)c1ccc(F)cc1` the remaining binding was 100% (cell-free assay; competition with immobilised ligand; 1 µM).
`Cc1cnn2ncc(-c3ccnc(N(C)C)n3)c2c1` gave a remaining binding of 96% (binding; 1 µM).
For `O=C(c1ccc(Nc2nccc(-c3cc4ccccc4s3)n2)cc1)N1CCC(N2CCCC2)CC1`, the remaining binding was 91% (binding; competition with immobilised ligand; 1 µM).
For `O=C(Nc1ccc(Oc2ccc(F)cc2)cc1)N1CCc2ncccc2[C@H]1c1ccc(F)cc1`, the remaining binding was 100% (cell-free assay; competition with immobilised ligand; 1 µM).
For `O=C(c1ccc(Nc2ncc(Cl)c(-c3cc4ccccc4s3)n2)cc1)N1CCC(N2CCCC2)CC1`, the remaining binding was 65% (binding; competition with immobilised ligand; 1 µM).
The remaining binding of `F[C@@H]1CCN(c2nccc(-c3cnn4ncccc34)n2)C1` is reported as 100% (binding; 1 µM).
With `CC(=O)Nc1c(C(C)=O)c(=O)n(C)c2nc(-c3ccc(Cl)cc3Cl)c(-c3ccc(Cl)cc3)cc12` the remaining binding was 96% (cell-free assay; competition with immobilised ligand; 1 µM).
The remaining binding of `COc1cnc(Nc2cccc(S(N)(=O)=O)c2)nc1N1CCN(c2ccccc2)CC1` is reported as 97% (binding; competition with immobilised ligand; 1 µM).
For `CC1CCCN1c1nccc(-c2cnn3ncccc23)n1` (stereo not shown), the remaining binding was 97% (binding; 1 µM).
For `CNCc1ccccc1-c1csc([C@@H](C)Nc2nc(C)nc3cc(OC)c(OC)cc23)c1`, the remaining binding was 79% (cell-free assay; competition with immobilised ligand; 1 µM).
With `C=CC(=O)N1CCC(C(=O)NCC(=O)N2CCN(c3nc(-c4cnc(N)nc4C(F)F)nc(N4CCOCC4)n3)CC2)CC1` the remaining binding was 94% (binding; competition with immobilised ligand; 1 µM).
